The values that follow come from ChEMBL document CHEMBL3232778, “One-pot synthesis and radical scavenging activity of novel polyhydroxylated 3-arylcoumarins” (Eur J Med Chem, 2014).

Structures are written as SMILES. The source made the active and inactive calls. The rule behind the calls is not given here.

Test [1] deals with Radical scavenging activity. The test can be described thus: Antioxidant activity assessed as DPPH radical scavenging activity by spectrophotometry. It is filed as functional. Summed up: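 DPPH• in methanol, prepared daily and kept from light; 0.5 mL test solution in methanol (4-25 µM) added to 0.5 mL of 100 µM DPPH•. Absorbance read at 518 nm at intervals until equilibrium, with a methanol blank; triplicates, five analyte concentrations. %DPPH• remaining = Af/A0×100; concentration plotted against % remaining to get the 50% scavenging value.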

Test [2] concerns Radical scavenging activity. The test can be described thus: Antioxidant activity assessed as DPPH radical scavenging activity up to 100 uM by spectrophotometry. It is filed as functional.

On to `O=C(O)c1cc(O)c(O)cc1-c1cc2ccccc2oc1=O`, for which the EC50 – broadly, the midpoint of the concentration-response curve – in test [1] turned out to be 5.14 µM. Turning to `O=C(O)c1ccccc1-c1cc2cc(Br)ccc2oc1=O`, in test [2], the outcome was inactive. Regarding `Cc1c(C)c2c(c(C)c1O)CCC(C)(C(=O)O)O2` (stereo not given) [TROLOX], in test [1], the concentration for a half-maximal effect (EC50) is 9.34 µM. The same measure, in the same setting: for `O=C(O)c1cc(O)c(O)cc1-c1cc2cc(Br)ccc2oc1=O` the value was 4.02 µM. With `O=C(O)c1ccccc1-c1cc2cc(O)ccc2oc1=O`, the result in test [2] was inactive. For `O=C(O)c1cc(O)c(O)cc1-c1cc2cccc(O)c2oc1=O`, the EC50 in test [1] came to 4.09 µM.

With `O=C(O)c1ccccc1-c1cc2ccc(O)c(O)c2oc1=O`, the EC50 in test [1] was determined as 3.59 µM. The same measure, in the same setting: for `O=C(O)c1cc(O)c(O)cc1-c1cc2cc(O)c(O)cc2oc1=O` the value was 5.3 µM. As for `O=C(O)c1ccccc1-c1cc2c(O)cccc2oc1=O`, the outcome in test [2] was inactive. For the compound `O=C(O)c1ccccc1-c1cc2cc(O)c(O)cc2oc1=O`, the 50% effective concentration (EC50) in test [1] was determined as 5.32 µM. The same measure, in the same setting: for `O=C(O)c1cc(O)c(O)c(O)c1` [GALLIC ACID] the value was 5.34 µM. As for `O=C(O)c1cc(O)c(O)cc1-c1cc2ccc(O)c(O)c2oc1=O`, the EC50 in test [1] worked out at 3.39 µM. Same read-out and setting: the result for `O=C(O)c1cc(O)c(O)cc1-c1cc2cc(O)ccc2oc1=O` reads 3.17 µM; that for `O=C(O)c1cc(O)c(O)cc1-c1cc2c(O)cccc2oc1=O`, 6.86 µM. Turning to `O=C(O)c1ccccc1-c1cc2ccc(O)cc2oc1=O`, the outcome in test [2] was inactive.

With `O=C(O)c1ccccc1-c1cc2cccc(O)c2oc1=O`, the outcome in test [2] was inactive. Regarding `O=C(O)/C=C/c1ccc(O)c(O)c1` [CAFFEIC ACID], in test [1], the concentration giving a half-maximal response (EC50) is 9.48 µM. Still for that read-out and setting: the result for `O=C(O)c1cc(O)c(O)cc1-c1cc2ccc(O)cc2oc1=O` reads 6.02 µM.

In the case of `O=C(O)c1ccc(O)c(O)c1` [PROTOCATECHUIC ACID], the half-maximal effective concentration (EC50) in test [1] was found to be 8.83 µM. Turning to `O=C(O)c1ccccc1-c1cc2ccccc2oc1=O`, in test [2], the result was inactive.
